From ChEMBL document CHEMBL1781879, “Synthesis and biological characterization of arylomycin B antibiotics” (2011)
In brackets after ≈: the same amount, converted by molar mass.

Experiments:
[1] = system: Staphylococcus epidermidis; experiment: Antibacterial activity against 1 x 10^7 CFU/mL wild-type Staphylococcus epidermidis RP62A in cation-adjusted Mueller Hinton 2 broth after 24 hrs by CLSI broth microdilution method; assay type: functional
Outline: (§1)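 CLSI broth microdilution. Bacteria from solid media were suspended in the test broth at 1×10^7 cfu/ml, and 5 μl was added to 100 μl medium containing compound. Media were cation-adjusted Mueller Hinton II (R. opacus, S. epidermidis), Todd Hewitt (S. pyogenes, S. pneumoniae) and Trypticase Soy Yeast broth (L. lactis). MIC was the lowest concentration inhibiting visible growth, from at least three independent experiments.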

[2] = system: Brevibacillus brevis; experiment: Antibacterial activity against 1 x 10^6 CFU/mL Brevibacillus brevis ATCC 8246 in cation-adjusted Mueller Hinton 2 broth after 24 hrs by CLSI broth microdilution method; assay type: functional; conditions: ATCC 8246, 24 h
Outline: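 Brevibacillus brevis: 10⁶ cfu inoculated into 1 ml cultures in cation-adjusted Mueller Hinton II broth with compound and 1% DMSO final. Parallel tubes used 0.8% nutrient broth with 0.5% NaCl or without NaCl. Cultures shaken at 28 °C for 24 h. MIC was the lowest concentration inhibiting visible growth.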

[3] = Antibacterial activity against 1 x 10^7 CFU/mL Staphylococcus aureus NCTC 8325 PAS8001 harboring SpsB P29S mutant in cation-adjusted Mueller Hinton 2 broth after 24 hrs by CLSI broth microdilution method; assay type: functional, Staphylococcus aureus subsp. aureus NCTC 8325; conditions: PAS8001, 24 h
Outline: (§2)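 CLSI broth microdilution in cation-adjusted Mueller Hinton II broth. Inoculum made by suspending organisms grown on solid media in the same broth and diluting to 1×10^7 CFU/ml; 5 μl added to 100 μl medium containing graded compound concentrations. MIC is the lowest concentration preventing visible growth, from at least three independent experiments.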

[4] = system: Pseudomonas aeruginosa; experiment: Antibacterial activity against 1 x 10^7 CFU/mL Pseudomonas aeruginosa PAO1 PAS2008 harboring LepB P84L mutant in cation-adjusted Mueller Hinton 2 broth after 24 hrs by CLSI broth microdilution method; assay type: functional; conditions: PAO1 PAS2008, 24 h; outline: as §2
[5] = Antibacterial activity against 1 x 10^7 CFU/mL Escherichia coli MG1655 PAS0260 harboring LepB P84L mutant in cation-adjusted Mueller Hinton 2 broth after 24 hrs by CLSI broth microdilution method; assay type: functional, Escherichia coli str. K-12 substr. MG1655; conditions: PAS0260, 24 h; outline: as §2
[6] = system: Streptococcus pneumoniae; experiment: Antibacterial activity against 1 x 10^7 CFU/mL Streptococcus pneumoniae R800 in Todd Hewitt broth after 24 hrs by CLSI broth microdilution method; assay type: functional; conditions: R800, 24 h; outline: as §1
[7] = system: Corynebacterium glutamicum; experiment: Antibacterial activity against 1 x 10^7 CFU/mL Corynebacterium glutamicum ATCC 44475 in cation-adjusted Mueller Hinton 2 broth after 24 hrs by CLSI broth microdilution method; assay type: functional; conditions: ATCC 44475, 24 h; outline: as §2
[8] = system: Prescottella equi; experiment: Antibacterial activity against 1 x 10^7 CFU/mL Rhodococcus equi ATCC 6939 in cation-adjusted Mueller Hinton 2 broth after 24 hrs by CLSI broth microdilution method; assay type: functional; conditions: Rhodococcus (subgen. Prescottella) equi, ATCC 6939, 24 h; outline: as §2
[9] = system: Rhodococcus opacus; experiment: Antibacterial activity against 1 x 10^7 CFU/mL Rhodococcus opacus DSM 1069 in cation-adjusted Mueller Hinton 2 broth after 24 hrs by CLSI broth microdilution method; assay type: functional; conditions: DSM 1069, 24 h; outline: as §1
[10] = system: Streptococcus pyogenes; experiment: Antibacterial activity against 1 x 10^7 CFU/mL Streptococcus pyogenes M1-5448 in Todd Hewitt broth after 24 hrs by CLSI broth microdilution method; assay type: functional; conditions: M1-5448, 24 h; outline: as §1
[11] = Antibacterial activity against 1 x 10^7 CFU/mL Staphylococcus epidermidis RP62A PAS9002 harboring Sps1B-S31P mutant in cation-adjusted Mueller Hinton 2 broth after 24 hrs by CLSI broth microdilution method; assay type: functional; conditions: PAS9002, 24 h; outline: as §2
[12] = system: Lactococcus lactis; experiment: Antibacterial activity against 1 x 10^7 CFU/mL Lactococcus lactis ATCC 19257 in trypticase soy yeast broth after 24 hrs by CLSI broth microdilution method; assay type: functional; conditions: ATCC 19257, 24 h; outline: as §1
[13] = system: Streptococcus agalactiae; experiment: Antibacterial activity against 1 x 10^7 CFU/mL Streptococcus agalactiae COH1 after 24 hrs by CLSI broth microdilution method; assay type: functional; conditions: COH1, 24 h
Outline: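 Streptococcus agalactiae tested by CLSI broth microdilution in both cation-adjusted Mueller Hinton II and Todd Hewitt broth. Inoculum was a suspension from solid media at 1×10^7 cfu/ml, with 5 μl added to 100 μl medium containing compound. MIC was the lowest concentration inhibiting visible growth, from at least three independent experiments.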

Work on `CCCCCCCCCCCCCCCC(=O)N(C)[C@H](CO)C(=O)N[C@H](C)C(=O)NCC(=O)N(C)[C@@H]1C(=O)N[C@@H](C)C(=O)N[C@H](C(=O)O)Cc2cc(N)c(O)c(c2)-c2cc1ccc2O` yielded an MIC [1] of 8 µg/mL (≈ 8.93 µM), an MIC [2] of over 64 µg/mL and an MIC [3] of 64 µg/mL (≈ 71.4 µM). The MIC [4] was 32 µg/mL (≈ 35.7 µM) and the MIC [5] was 16 µg/mL (≈ 17.9 µM).

`CCCCCCCCCCCCCCCC(=O)N(C)[C@H](CO)C(=O)N[C@H](C)C(=O)NCC(=O)N(C)[C@@H]1C(=O)N[C@@H](C)C(=O)N[C@H](C(=O)O)Cc2cc(c(O)c([N+](=O)[O-])c2)-c2cc1ccc2O` showed an MIC [6] of 16 µg/mL (≈ 17.3 µM), an MIC [7] of 2 µg/mL (≈ 2.16 µM) and an MIC [8] of 32 µg/mL (≈ 34.6 µM). It also gave an MIC [1] of 0.25 µg/mL (≈ 0.27 µM), an MIC [9] of 4 µg/mL (≈ 4.32 µM) and an MIC [2] of over 64 µg/mL. For the same molecule, the MIC [10] was 4 µg/mL (≈ 4.32 µM), the MIC [11] was 8 µg/mL (≈ 8.64 µM) and the MIC [3] was 4 µg/mL (≈ 4.32 µM). For the same molecule, the MIC [4] was 4 µg/mL (≈ 4.32 µM), the MIC [12] was 32 µg/mL (≈ 34.6 µM) and the MIC [13] was 8 µg/mL (≈ 8.64 µM). For the same molecule, the MIC [5] was 2 µg/mL (≈ 2.16 µM).

For `CCCCCCCCCCCCCCCC(=O)N(C)[C@H](CO)C(=O)N[C@H](C)C(=O)NCC(=O)N(C)[C@@H]1C(=O)N[C@@H](C)C(=O)N[C@H](C(=O)O)Cc2ccc(O)c(c2)-c2cc1ccc2O` [ARYLOMYCIN C16], the MIC [6] was 8 µg/mL (≈ 9.08 µM), the MIC [7] was 2 µg/mL (≈ 2.27 µM) and the MIC [8] was 16 µg/mL (≈ 18.2 µM). It also gave an MIC [1] of 0.25 µg/mL (≈ 0.284 µM), an MIC [9] of 1 µg/mL (≈ 1.13 µM) and an MIC [2] of over 64 µg/mL. For the same molecule, the MIC [10] was 8 µg/mL (≈ 9.08 µM), the MIC [11] was 8 µg/mL (≈ 9.08 µM) and the MIC [3] was 4 µg/mL (≈ 4.54 µM). It also gave an MIC [4] of 4 µg/mL (≈ 4.54 µM), an MIC [12] of 16 µg/mL (≈ 18.2 µM) and an MIC [13] of over 128 µg/mL. For the same molecule, the MIC [5] was 2 µg/mL (≈ 2.27 µM).
